Where “and” joins values, the source holds several entries; their conditions need not be identical. Equal values may be shown once. Calls of active or inactive are those of the source. The calls are words filed in the database; no cut-off is given here.

Assay [1] concerns the target T1, 5-hydroxytryptamine receptor 2C (Homo sapiens) (UniProt P28335).
T1 sequence (whole entry): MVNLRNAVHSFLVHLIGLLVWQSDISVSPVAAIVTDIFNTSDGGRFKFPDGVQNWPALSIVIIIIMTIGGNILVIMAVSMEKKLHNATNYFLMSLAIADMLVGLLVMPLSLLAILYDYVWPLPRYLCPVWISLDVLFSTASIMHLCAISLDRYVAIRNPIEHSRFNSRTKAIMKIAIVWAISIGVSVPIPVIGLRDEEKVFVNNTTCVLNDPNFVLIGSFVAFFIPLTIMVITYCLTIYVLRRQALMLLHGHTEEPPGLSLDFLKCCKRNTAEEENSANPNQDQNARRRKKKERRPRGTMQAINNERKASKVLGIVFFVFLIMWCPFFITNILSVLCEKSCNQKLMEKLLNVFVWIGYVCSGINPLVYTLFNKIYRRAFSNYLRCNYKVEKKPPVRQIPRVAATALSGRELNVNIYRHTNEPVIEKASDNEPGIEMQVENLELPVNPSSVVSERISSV
The assay can be described thus: Agonist activity at human 5-HT2C INI receptor expressed in human Flp-In-293 cells assessed as increase in [3H]myo-inositol accumulation at 1 uM after 5 mins. Type of assay: functional, cell-based. Conditions: filed as partial agonist. In a few lines:
(§1)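 PI hydrolysis: Flp-In-293 5-HT2C INI cells, 25,000/well, labelled 16-18 h with [3H]-myo-inositol (2 µCi/well) in inositol-free DMEM, washed. Drug (1 µM) in HBSS/HEPES pH 7.4 buffer for the indicated times (5 min to 40 h). LiCl (15 mM final) added 2 h before lysis with cold 50 mM formic acid at 4 °C overnight. [3H]-inositol phosphates captured on yttrium silicate beads and counted as CPM.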

The target of assay [2] is T1, 5-hydroxytryptamine receptor 2C (Homo sapiens). The assay can be described thus: Agonist activity at human 5-HT2C INI receptor expressed in human Flp-In-293 cells assessed as increase in [3H]myo-inositol accumulation at 1 uM after 30 hrs. It counts as functional, cell-based. As to conditions: filed as partial agonist. In a few lines: as §1
Assay [3] shares this target. As to the kind of experiment: Induction of Gq-mediated receptor desensitization at human 5-HT2C INI receptor expressed in human Flp-In-293 cells assessed as reduction in Emax for [3H]myo-inositol accumulation at 1 uM after 20 hrs. Type of assay: functional, cell-based. As to conditions: filed as partial agonist. The essentials: as §1
Assay [4] has the same target. The assay can be described thus: Induction of Gq-mediated receptor desensitization at human 5-HT2C INI receptor expressed in human Flp-In-293 cells assessed as reduction in Emax for additional 5-HT-stimulated calcium flux at <1 uM pre-incubated for 30 mins followed by drug wash out (3 times) by Fluo-4 direct dye based FLIPR assay. Type of assay: functional, cell-based. Conditions: dose microM <1, time 30.0 min.

The target of assay [5] is T2, 5-hydroxytryptamine receptor 2C (Homo sapiens, UniProt P28335).
T2 sequence (P28335 whole entry): T1 sequence (whole entry)

Assay [6] deals with T1, 5-hydroxytryptamine receptor 2C (Homo sapiens). As to the kind of experiment: Agonist activity at human 5-HT2C INI receptor expressed in human HEK293 cells assessed as induction of beta-arrestin-2 recruitment incubated for 20 hrs by Tango assay relative to 5HT. Type of assay: cell-based. In a few lines: (§2)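 Tango assay in HTLA cells (HEK line expressing TEV-fused β-arrestin-2 and tTA-driven luciferase) transfected with 5-HT2C INI–tTA fusion carrying a TEV site. Cells were stimulated with the same dilutions used for FLIPR, 20 h at 37 °C and 5% CO2, then lysed with Bright-Glo for 20 min at room temperature and read by luminescence. Data normalized to % 5-HT and fitted sigmoidally; n = 3 in triplicate. Bias from log(Emax/EC50).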

Assay [7] concerns the target T3, 5-hydroxytryptamine receptor 2A (Homo sapiens, UniProt P28223).
The target in assay [8] is T1, 5-hydroxytryptamine receptor 2C (Homo sapiens). As to the kind of experiment: Agonist activity at human 5-HT2C INI receptor expressed in human Flp-In-293 cells assessed as induction of calcium flux incubated for 1 hr by Fluo-4 direct dye based FLIPR assay relative to 5-HT. Conditions: filed as partial agonist. It counts as functional, cell-based. In a few lines:
(§3)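 Calcium flux in Flp-In-293 cells stably expressing the human 5-HT2C INI isoform, Fluo-4 Direct loading for 1 h at 37 °C. Drug dilutions identical to those in the parallel Tango assay, 300 s read at 1 read/s, normalized to % 5-HT. Triplicate, mean ± SEM (n = 3). Bias factors were calculated from change in relative activity, log(Emax/EC50).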
(Calcium assays in cells follow changes in intracellular calcium, usually with a dye or a luminescent sensor.)

Assay [9] addresses T2, 5-hydroxytryptamine receptor 2C. The assay can be described thus: Agonist activity at human 5-HT2C INI receptor expressed in human Flp-In-293 cells assessed as induction of calcium flux incubated for 1 hr by Fluo-4 direct dye based FLIPR assay. Type of assay: functional, cell-based. The essentials: as §3
Assay [10] concerns the target T1, 5-hydroxytryptamine receptor 2C (Homo sapiens). As to the kind of experiment: Agonist activity at human 5-HT2C INI receptor expressed in human Flp-In-293 cells assessed as increase in [3H]myo-inositol accumulation at 1 uM after 90 mins. It counts as functional, cell-based. As to conditions: filed as partial agonist. The essentials:
as §1

Assay [11] addresses T4, 5-hydroxytryptamine receptor 2B (Homo sapiens, UniProt P41595). The assay can be described thus: Agonist activity at human 5-HT2B receptor expressed in human Flp-In-293 cells assessed as induction of calcium flux incubated for 1 hr by Fluo-4 direct dye based FLIPR assay relative to 5-HT. Type of assay: functional, cell-based. Conditions: filed as agonist.
Assay [12] has as its target T2, 5-hydroxytryptamine receptor 2C. As to the kind of experiment: Agonist activity at human 5-HT2C INI receptor expressed in human HEK293 cells assessed as induction of beta-arrestin-2 recruitment incubated for 20 hrs by Tango assay. It counts as cell-based. Conditions: read-out: EC50. The essentials: as §2
On the technique in general: Arrestin recruitment assays detect the binding of arrestin to an activated receptor.

Assay [13] has as its target T1, 5-hydroxytryptamine receptor 2C (Homo sapiens). The assay can be described thus: Agonist activity at human 5-HT2C receptor expressed in human Flp-In-293 cells assessed as induction of calcium flux incubated for 1 hr by Fluo-4 direct dye based FLIPR assay relative to 5-HT. Type of assay: functional, cell-based. As to conditions: filed as partial agonist.
The target is the same in assay [14]. As to the kind of experiment: Agonist activity at human 5-HT2C INI receptor expressed in human Flp-In-293 cells assessed as increase in [3H]myo-inositol accumulation at 1 uM measured up to 5 hrs. Conditions: filed as partial agonist, time hrs <=5. It counts as functional, cell-based. The essentials: as §1
Assay [15] addresses T4, 5-hydroxytryptamine receptor 2B.
Assay [16] deals with T3, 5-hydroxytryptamine receptor 2A. The assay can be described thus: Agonist activity at human 5-HT2A receptor expressed in human Flp-In-293 cells assessed as induction of calcium flux incubated for 1 hr by Fluo-4 direct dye based FLIPR assay relative to 5-HT. Type of assay: functional, cell-based. Conditions: filed as agonist.

T3 sequence (P28223 whole entry): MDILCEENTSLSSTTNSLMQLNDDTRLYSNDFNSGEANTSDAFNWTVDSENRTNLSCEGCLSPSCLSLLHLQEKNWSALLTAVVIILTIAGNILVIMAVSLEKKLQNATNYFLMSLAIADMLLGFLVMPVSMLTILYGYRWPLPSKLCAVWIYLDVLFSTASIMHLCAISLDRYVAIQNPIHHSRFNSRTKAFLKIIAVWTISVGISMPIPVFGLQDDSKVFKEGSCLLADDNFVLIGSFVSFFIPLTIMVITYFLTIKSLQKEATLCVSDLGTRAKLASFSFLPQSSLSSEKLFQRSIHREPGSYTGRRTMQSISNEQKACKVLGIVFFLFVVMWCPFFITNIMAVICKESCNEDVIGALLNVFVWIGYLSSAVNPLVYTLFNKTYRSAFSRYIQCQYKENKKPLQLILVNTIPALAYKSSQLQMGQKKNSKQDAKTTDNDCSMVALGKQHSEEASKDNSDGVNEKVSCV
T4 sequence (P41595 whole entry): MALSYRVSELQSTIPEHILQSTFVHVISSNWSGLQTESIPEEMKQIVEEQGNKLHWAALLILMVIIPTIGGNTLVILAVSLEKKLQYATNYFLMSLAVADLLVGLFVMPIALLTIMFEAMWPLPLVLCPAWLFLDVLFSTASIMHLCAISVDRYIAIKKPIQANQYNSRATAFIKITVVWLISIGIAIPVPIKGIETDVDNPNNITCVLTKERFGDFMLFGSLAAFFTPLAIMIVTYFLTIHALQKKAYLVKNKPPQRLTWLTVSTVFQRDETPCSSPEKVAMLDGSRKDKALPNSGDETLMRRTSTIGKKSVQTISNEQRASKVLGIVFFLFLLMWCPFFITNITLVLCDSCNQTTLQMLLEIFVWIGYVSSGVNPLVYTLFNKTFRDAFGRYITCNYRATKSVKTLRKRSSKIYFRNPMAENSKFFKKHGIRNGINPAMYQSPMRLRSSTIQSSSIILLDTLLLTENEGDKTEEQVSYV

What is called EC50 is the concentration needed to bring the measured effect to its halfway point. Broadly, the Emax is the size of the effect at its maximum, as opposed to the concentration needed. Consider `NC[C@H]1C[C@@H]1c1c(OCCF)ccc2occc12`, for which the outcome in assay [1], in assay [3], in [10] and in [14] was Active. The Activity entry in assay [2] was “Dose-dependent effect”. In addition, in assay [4], the result was inactive. The EC50 is 0.603 nM and 0.59 nM in [5]; 22 nM in assay [7]; 1.2 nM in [9]; 25 nM in [12]; 46 nM in [15]. The Emax in assay [6] amounted to 28%; in assay [8] it was 94%; in assay [11] it was 103%; in [13], 97%; in [16] it was 98%.

Source of the values: ChEMBL document CHEMBL4680082 (J Med Chem, 2016).
